Calls of active or inactive are those of the source. The calls are words filed in the database; no cut-off is given here.
Legend:
[1] = target: 5-hydroxytryptamine receptor 4 (Homo sapiens) (UniProt Q13639); assay: Agonist activity at human 5-HT4R expressed in GloSensor-22F6 expressing 2B2 cells co-expressing Galpha-s assessed as increase in cAMP accumulation up to 60 mins by luminometry relative to control 5-HT; type: functional, cell-based
In short: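 Cells carrying a cAMP luminescence biosensor were additionally transduced with Gαs and human 5-HT4R, then seeded at 25 x 10³ cells/well 24 h ahead. Ligands (up to 10 µM) were added with 1 mM final IBMX.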

[2] = target: 5-hydroxytryptamine receptor 4 (Homo sapiens) (UniProt Q13639); assay: Partial agonist activity at Rluc-tagged human 5-HT4 receptor expressed in human SH-5YSY cells co-expressing RGFP-fused to Gbeta1 assessed as inhibition of serotonin-induced coupling by BRET assay; type: functional, cell-based
[3] = target: 5-hydroxytryptamine receptor 4 (Cavia porcellus, UniProt O70528); assay: Displacement of [3H]GR113808 from serotonin 5-HT4 receptor in Dunkin-Hartley guinea pigs striatal nuclei membranes incubated for 30 mins by liquid scintillation counting
Chain of 5-hydroxytryptamine receptor 4 (O70528 whole entry): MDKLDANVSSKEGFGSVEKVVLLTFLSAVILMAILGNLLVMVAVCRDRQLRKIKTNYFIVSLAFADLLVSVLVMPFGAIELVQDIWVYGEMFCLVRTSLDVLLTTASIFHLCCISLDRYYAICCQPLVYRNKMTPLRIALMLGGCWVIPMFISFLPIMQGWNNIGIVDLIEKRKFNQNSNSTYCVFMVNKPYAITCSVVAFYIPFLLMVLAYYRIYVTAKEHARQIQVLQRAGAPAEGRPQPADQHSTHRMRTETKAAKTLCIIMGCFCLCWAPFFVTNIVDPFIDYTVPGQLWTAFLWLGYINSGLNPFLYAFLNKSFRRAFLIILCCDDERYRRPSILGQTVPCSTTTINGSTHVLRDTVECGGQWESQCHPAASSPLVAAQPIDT

Chain of 5-hydroxytryptamine receptor 4 (Homo sapiens) (Q13639 whole entry, the tested form may be a part): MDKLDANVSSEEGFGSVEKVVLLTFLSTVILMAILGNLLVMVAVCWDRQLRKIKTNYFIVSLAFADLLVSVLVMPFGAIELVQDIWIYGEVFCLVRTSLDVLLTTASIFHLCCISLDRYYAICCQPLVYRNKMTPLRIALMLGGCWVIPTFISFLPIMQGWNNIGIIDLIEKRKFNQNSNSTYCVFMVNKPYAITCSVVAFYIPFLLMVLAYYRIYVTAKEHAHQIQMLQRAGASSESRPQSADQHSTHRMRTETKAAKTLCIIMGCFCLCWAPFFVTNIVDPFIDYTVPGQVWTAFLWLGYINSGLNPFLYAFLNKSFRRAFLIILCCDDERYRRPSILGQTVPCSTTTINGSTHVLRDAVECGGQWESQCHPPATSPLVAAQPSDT

SMILES | Ratio [1] | Activity [2] | Ki [3]
COc1cc(N)c(Cl)cc1C(=O)OCCN1CCC(NC(=O)NCCOCCOCCNC(=O)NCC(=O)OCc2ccccc2)CC1 | 0.15 | Active | 4 nM
COc1cc(N)c(Cl)cc1C(=O)OCCN1CCCCC1 |  | Active | 
COc1cc(N)c(Cl)cc1C(=O)N[C@H]1CCN(CCCOc2ccc(F)cc2)C[C@H]1OC |  | Active | 
COc1cc(N)c(Cl)cc1C(=O)OCCN1CCC(NC(=O)NCCOCCOCCNC(=O)NC2CCN(CCOC(=O)c3cc(Cl)c(N)cc3OC)CC2)CC1 | 0.28 | Active | 4 nM
CCCCNC(=O)NC1CCN(CCOC(=O)c2cc(Cl)c(N)cc2OC)CC1 | 0.24 | Active | 13 nM
COc1cc(N)c(Cl)cc1C(=O)OCCN1CCC(NC(=O)NCCOCCOCCNC(=O)NCC(=O)O)CC1 | 0.21 | Active | 61 nM
COc1cc(N)c(Cl)cc1C(=O)OCCN1CCC(NC(=O)NCCOCCOCCOCCOCCOCCOCCOCCOCCn2cc(CNC(=O)NCCCN(C)CCCNC(=O)NCc3cn(CCOCCOCCOCCOCCOCCOCCOCCOCCNC(=O)NC4CCN(CCOC(=O)c5cc(Cl)c(N)cc5OC)CC4)nn3)nn2)CC1 | 0.16 | Active | 9 nM

The next lines start with the values.

Ratio [1] | Activity [2] | Ki [3] | SMILES
0.14 | Active | 4.5 nM | COc1cc(N)c(Cl)cc1C(=O)OCCN1CCC(NC(=O)NCCOCCOCCOCCOCCOCCOCCOCCOCCn2cc(CNC(=O)NCCCN(CCCCN(CCCNC(=O)NCc3cn(CCOCCOCCOCCOCCOCCOCCOCCOCCNC(=O)NC4CCN(CCOC(=O)c5cc(Cl)c(N)cc5OC)CC4)nn3)CCCNC(=O)NCc3cn(CCOCCOCCOCCOCCOCCOCCOCCOCCNC(=O)NC4CCN(CCOC(=O)c5cc(Cl)c(N)cc5OC)CC4)nn3)CCCNC(=O)NCc3cn(CCOCCOCCOCCOCCOCCOCCOCCOCCNC(=O)NC4CCN(CCOC(=O)c5cc(Cl)c(N)cc5OC)CC4)nn3)nn2)CC1
0.09 | Active |  | COc1cc(N)c(Cl)cc1C(=O)OCCCN1CCCCC1
0.18 | Active | 121 nM | COc1cc(N)c(Cl)cc1C(=O)OCCN1CCC(NC(=O)NCCOCCOCCOCCOCCOCCOCCOCCOCCN=[N+]=[N-])CC1
0.21 | Active | 30 nM | COc1cc(N)c(Cl)cc1C(=O)OCCN1CCC(NC(=O)OC(C)(C)C)CC1

Reference: ChEMBL document CHEMBL4138046, “Multivalent ligands for the serotonin 5-HT4 receptor” (Medchemcomm, 2017)
